This note sets out measurements from ChEMBL document CHEMBL1135836, “Cyclodextrin-derived host molecules as reversal agents for the neuromuscular blocker rocuronium bromide: synthesis and structure-activity relationships” (J Med Chem, 2002).

Common to all, as to format: functional
In test [1] the test system is Cavia porcellus. Briefly: In vivo reversal activity versus ~90% block by rocuronium in guinea pig, expressed as % of maximum reversal at 3.2 umol/kg conc. The gist of the method: (§1)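 Male Dunkin-Hartley guinea pigs (600-900 g) anaesthetized ip with pentobarbitone 10 mg/kg plus urethane 1000 mg/kg, tracheotomized and artificially ventilated. Continuous iv rocuronium bromide infusion (~10 nmol kg-1 min-1) raised until steady-state twitch block of 85-90%. Increasing single iv doses of reversal agent given by a separate catheter. Max reversal is peak twitch recovery versus preblock height at highest dose tested; means ± SEM, n ≥ 2 or single experiment.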

Test [2] is filed under the species Mus musculus. Briefly: In vitro reversal activity versus ~90% block by rocuronium in isolated mouse hemidiaphragm, expressed as effective conc.
Test [3] deals with Cavia porcellus. Briefly: In vivo reversal activity versus ~90% block by rocuronium in guinea pig. The method, boiled down:
(§2)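 Male Dunkin-Hartley guinea pigs (600-900 g), anaesthetized ip with pentobarbitone 10 mg/kg plus urethane 1000 mg/kg, tracheotomized and ventilated. Continuous iv rocuronium infusion (~10 nmol kg-1 min-1) was raised to a steady 85-90% block. Increasing iv doses of agent were given cumulatively. ED50 = 50% recovery versus preblock twitch, by regression. Mean ± SEM of at least two experiments, or one.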

The species named for test [4] is Mus musculus. Briefly: In vitro reversal activity versus ~90% block by rocuronium in isolated mouse hemidiaphragm, expressed as % of maximum reversal at 14.4 uM conc.
Test [5] relates to Cavia porcellus. Briefly: In vivo reversal activity versus ~90% block by rocuronium in guinea pig, expressed as % of maximum reversal at 2.5 umol/kg conc. The gist of the method:
as §1

For test [6], the species on record is Mus musculus. Briefly: In vitro reversal activity versus ~90% block by rocuronium in isolated mouse hemidiaphragm, expressed as % of maximum reversal at 12.6 uM conc.
The species entered for test [7] is Mus musculus. As to the kind of experiment: In vitro reversal activity versus ~90% block by rocuronium in isolated mouse hemidiaphragm, expressed as % of maximum reversal at 3.6 uM conc.
Test [8] relates to Cavia porcellus. As to the kind of experiment: In vivo reversal activity versus ~90% block by rocuronium in guinea pig, expressed as % of maximum reversal at 0.2 umol/kg conc. The method, boiled down:
as §2

For test [9], the species on record is Mus musculus. Briefly: In vitro reversal activity versus ~90% block by rocuronium in isolated mouse hemidiaphragm, expressed as % of maximum reversal at 5.4 uM conc.
Test [10] relates to Cavia porcellus. Briefly: In vivo reversal activity versus ~90% block by rocuronium in guinea pig, expressed as % of maximum reversal at 0.6 umol/kg conc. The method, boiled down:
as §2

For test [11], the system named is Cavia porcellus. As to the kind of experiment: In vivo reversal activity versus ~90% block by rocuronium in guinea pig, expressed as % of maximum reversal at 21 umol/kg conc. The gist of the method:
as §1

Test [12] is filed under the species Mus musculus. Briefly: In vitro reversal activity versus ~90% block by rocuronium in isolated mouse hemidiaphragm, expressed as % of maximum reversal at 18 uM conc.
For test [13], the system named is Cavia porcellus. Briefly: In vivo reversal activity versus ~90% block by rocuronium in guinea pig, expressed as % of maximum reversal at 30.7 umol/kg conc. The gist of the method:
as §1

In test [14] the test system is Cavia porcellus. As to the kind of experiment: In vivo reversal activity versus ~90% block by rocuronium in guinea pig, expressed as % of maximum reversal at 1.3 umol/kg conc. The gist of the method: as §2
The species entered for test [15] is Mus musculus. As to the kind of experiment: In vitro reversal activity versus ~90% block by rocuronium in isolated mouse hemidiaphragm, expressed as % of maximum reversal at 7.2 uM conc.
The subject of test [16] is Cavia porcellus. Briefly: In vivo reversal activity versus ~90% block by rocuronium in guinea pig, expressed as % of maximum reversal at 25.6 umol/kg conc. The gist of the method:
as §1

As usually defined, the EC50 is the midpoint of the concentration-response curve. By ED50 is commonly meant the midpoint of the dose-response relation. In the case of `O=C([O-])CCCSCC1O[C@@H]2O[C@@H]3C(CSCCCC(=O)[O-])O[C@H](O[C@@H]4C(CSCCCC(=O)[O-])O[C@H](O[C@@H]5C(CSCCCC(=O)[O-])O[C@@H](O[C@@H]6C(CSCCCC(=O)[O-])O[C@H](O[C@@H]7C(CSCCCC(=O)[O-])O[C@H](O[C@@H]8C(CSCCCC(=O)[O-])O[C@H](O[C@H]1C(O)C2O)C(O)C8O)C(O)C7O)C(O)C6O)C(O)C5O)C(O)C4O)C(O)C3O.[Na+].[Na+].[Na+].[Na+].[Na+].[Na+].[Na+]` (some centres not stated), the Max reversal in the test with Cavia porcellus [1] worked out at 99.6%; in the test filed under Mus musculus [4] it was 95.3%. Also, in the test listed under Mus musculus [2], the EC50 turned out to be 5 µM. In addition, the median effective dose (ED50) in the test on Cavia porcellus [3] was found to be 0.49 µmol/kg.

Turning to `O=C([O-])CCCCCSCC1O[C@@H]2O[C@@H]3C(CSCCCCCC(=O)[O-])O[C@H](O[C@@H]4C(CSCCCCCC(=O)[O-])O[C@H](O[C@@H]5C(CSCCCCCC(=O)[O-])O[C@H](O[C@@H]6C(CSCCCCCC(=O)[O-])O[C@H](O[C@@H]7C(CSCCCCCC(=O)[O-])O[C@H](O[C@@H]8C(CSCCCCCC(=O)[O-])O[C@H](O[C@@H]9C(CSCCCCCC(=O)[O-])O[C@H](O[C@H]1C(O)C2O)C(O)C9O)C(O)C8O)C(O)C7O)C(O)C6O)C(O)C5O)C(O)C4O)C(O)C3O.[Na+].[Na+].[Na+].[Na+].[Na+].[Na+].[Na+].[Na+]` (some centres not stated), the Max reversal in the test with Cavia porcellus [5] is given as 78.4%; in the test filed under Mus musculus [6] it was 81.7%. In the test filed under Mus musculus [2], the EC50 is 7 µM. The ED50 in the test with Cavia porcellus [3] amounted to 0.74 µmol/kg.

In the case of `O=S(=O)([O-])CCCSCC1O[C@@H]2O[C@@H]3C(CSCCCS(=O)(=O)[O-])O[C@H](O[C@@H]4C(CSCCCS(=O)(=O)[O-])O[C@H](O[C@@H]5C(CSCCCS(=O)(=O)[O-])O[C@H](O[C@@H]6C(CSCCCS(=O)(=O)[O-])O[C@H](O[C@@H]7C(CSCCCS(=O)(=O)[O-])O[C@H](O[C@@H]8C(CSCCCS(=O)(=O)[O-])O[C@H](O[C@@H]9C(CSCCCS(=O)(=O)[O-])O[C@H](O[C@H]1C(O)C2O)C(O)C9O)C(O)C8O)C(O)C7O)C(O)C6O)C(O)C5O)C(O)C4O)C(O)C3O.[Na+].[Na+].[Na+].[Na+].[Na+].[Na+].[Na+].[Na+]` (some centres not stated), in the test filed under Mus musculus [2], the EC50 came to 1.8 µM. Moreover, the Max reversal amounted to 99.3% in the test listed under Mus musculus [7] and 98.6% with Cavia porcellus [8]. Moreover, in the test with Cavia porcellus [3], the ED50 came to 0.07 µmol/kg.

Turning to `O=C([O-])CCC(=O)NCCSCC1O[C@@H]2O[C@@H]3C(CSCCNC(=O)CCC(=O)[O-])O[C@H](O[C@@H]4C(CSCCNC(=O)CCC(=O)[O-])O[C@H](O[C@@H]5C(CSCCNC(=O)CCC(=O)[O-])O[C@H](O[C@@H]6C(CSCCNC(=O)CCC(=O)[O-])O[C@H](O[C@@H]7C(CSCCNC(=O)CCC(=O)[O-])O[C@H](O[C@@H]8C(CSCCNC(=O)CCC(=O)[O-])O[C@H](O[C@@H]9C(CSCCNC(=O)CCC(=O)[O-])O[C@H](O[C@H]1C(O)C2O)C(O)C9O)C(O)C8O)C(O)C7O)C(O)C6O)C(O)C5O)C(O)C4O)C(O)C3O.[Na+].[Na+].[Na+].[Na+].[Na+].[Na+].[Na+].[Na+]` (some centres not stated), the EC50 in the test listed under Mus musculus [2] came to 1.08 µM. The Max reversal in the test filed under Mus musculus [9] was 99.4%; with Cavia porcellus [10], 107.1%. The ED50 in the test on Cavia porcellus [3] is 0.07 µmol/kg.

For the compound `O=C([O-])CSCC1O[C@@H]2O[C@@H]3C(CSCC(=O)[O-])O[C@H](O[C@@H]4C(CSCC(=O)[O-])O[C@H](O[C@@H]5C(CSCC(=O)[O-])O[C@H](O[C@@H]6C(CSCC(=O)[O-])O[C@H](O[C@@H]7C(CSCC(=O)[O-])O[C@H](O[C@H]1C(O)C2O)C(O)C7O)C(O)C6O)C(O)C5O)C(O)C4O)C(O)C3O.[Na+].[Na+].[Na+].[Na+].[Na+].[Na+]` (some centres not stated), in the test filed under Mus musculus [2], the EC50 was above 18 µM. The values for the Max reversal in the test on Cavia porcellus [11] and in the test filed under Mus musculus [12] were 3.6% and 22.8%, respectively. The median effective dose (ED50) with Cavia porcellus [3] is above 21 µmol/kg.

`O=C([O-])Cc1ccc(SCC2O[C@@H]3O[C@@H]4C(CO)O[C@H](O[C@@H]5C(CO)O[C@H](O[C@@H]6C(CO)O[C@H](O[C@@H]7C(CO)O[C@H](O[C@@H]8C(CO)O[C@H](O[C@@H]9C(CO)O[C@H](O[C@@H]%10C(CO)O[C@H](O[C@H]2C(O)C3O)C(O)C%10O)C(O)C9O)C(O)C8O)C(O)C7O)C(O)C6O)C(O)C5O)C(O)C4O)cc1.[Na+]` (some centres not stated): the EC50 in the test filed under Mus musculus [2] turned out to be 34.7 µM. Further, the Max reversal with Cavia porcellus [13] was 97.1%; in the test listed under Mus musculus [12] it was 45%. Further, the ED50 with Cavia porcellus [3] stood at 4.55 µmol/kg.

With `O=C([O-])c1cccc(SCC2O[C@@H]3O[C@@H]4C(CSc5cccc(C(=O)[O-])c5)O[C@H](O[C@@H]5C(CSc6cccc(C(=O)[O-])c6)O[C@H](O[C@@H]6C(CSc7cccc(C(=O)[O-])c7)O[C@H](O[C@@H]7C(CSc8cccc(C(=O)[O-])c8)O[C@H](O[C@@H]8C(CSc9cccc(C(=O)[O-])c9)O[C@H](O[C@@H]9C(CSc%10cccc(C(=O)[O-])c%10)O[C@H](O[C@@H]%10C(CSc%11cccc(C(=O)[O-])c%11)O[C@H](O[C@H]2C(O)C3O)C(O)C%10O)C(O)C9O)C(O)C8O)C(O)C7O)C(O)C6O)C(O)C5O)C(O)C4O)c1.[Na+].[Na+].[Na+].[Na+].[Na+].[Na+].[Na+].[Na+]` (some centres not stated), the Max reversal with Cavia porcellus [14] was 102%; in the test filed under Mus musculus [15], 95.7%. Further, in the test listed under Mus musculus [2], the EC50 amounted to 3.3 µM. For the same compound, in the test on Cavia porcellus [3], the ED50 came out at 0.28 µmol/kg.

Regarding `Oc1ccc(SCC2O[C@@H]3O[C@@H]4C(CSc5ccc(O)cc5)O[C@H](O[C@@H]5C(CSc6ccc(O)cc6)O[C@H](O[C@@H]6C(CSc7ccc(O)cc7)O[C@H](O[C@@H]7C(CSc8ccc(O)cc8)O[C@H](O[C@@H]8C(CSc9ccc(O)cc9)O[C@H](O[C@@H]9C(CSc%10ccc(O)cc%10)O[C@H](O[C@@H]%10C(CSc%11ccc(O)cc%11)O[C@H](O[C@H]2C(O)C3O)C(O)C%10O)C(O)C9O)C(O)C8O)C(O)C7O)C(O)C6O)C(O)C5O)C(O)C4O)cc1` (some centres not stated), the Max reversal in the test on Cavia porcellus [16] is 79.3%; in the test filed under Mus musculus [4] it was 93.2%. For the same compound, the concentration for a half-maximal effect (EC50) in the test filed under Mus musculus [2] is 4.9 µM. Moreover, in the test with Cavia porcellus [3], the ED50 stood at 4.1 µmol/kg.
